Source: PubChem BioAssay (several laboratories)
PABP polyA inh: PABP-poly(A) binding inhibition; PABP-poly(A) RNA binding, fluorescence polarization; P11940; AID 2014; actives 1% (n = 290,000); calls only at 35 µM;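 note: calls also rest on retests at 20 µM and on dose response follow-up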
PABP1 MLLE inh: blocks PAM2 peptide binding to the PABP1 MLLE domain; P11940; GST-MLLE / FITC-PAM2 fluorescence polarization; inhibition, % at 20 µM; actives 0.36% (n = 360,000); AID 588489; in the data active = inhibition above about 35%, passing the limit was not always enough;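 note: plate controls were DMSO wells with GST-MLLE for no effect and wells lacking GST-MLLE protein for full effect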
eIF4H FP inh: inhibitors of RNA binding by human eIF4H | Q15056 | eIF4H fluorescence polarization binding assay | inhibition, % at 35 µM | actives 0.94% (n = 290,000);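 note: calls also rest on retests at 20 µM and on dose response follow-up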
IMP-1 inh-1: inhibitors of Pseudomonas aeruginosa IMP-1 metallo-beta-lactamase; actives 0.45% (n = 290,000); inhibition, % at 5.6 µM; purified IMP-1, nitrocefin hydrolysis, epi-absorbance fluorescence;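 active = inhibition above the mean plus 3 SD of all compounds in the same screening run, cut at about 4.5% in these data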;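 note: 0% = IMP-1 with DMSO and 100% = DMSO wells lacking enzyme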
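Test system: recombinant IMP-1 enzyme, purified / Medium: HEPES buffer pH 7.1 with ZnSO4 and Brij 35 / Doses: single dose, 5.6 µM / Times: 25 °C, 15 min preincubation, 25 min reaction / Detection: Epi-absorbance via hydrolysed-nitrocefin quenching of white-plate fluorescence, 480/530 nm, EDTA stop / Evaluation: percent inhibition from optical density relative to buffer-blank wells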
VIM-2 inh: blocks Pseudomonas aeruginosa VIM-2 metallo-beta-lactamase | purified VIM-2, nitrocefin hydrolysis, epi-absorbance fluorescence | inhibition, % at 5.6 µM | actives 0.89% (n = 290,000);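 active = inhibition above the mean of all tested compounds plus 3 SD, cutoff set per screening run, cut at about 7.5% in these data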;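 note: red hydrolysis product quenches plate fluorescence so inhibitors raise well fluorescence; 0% = enzyme with DMSO and 100% = DMSO without enzyme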
IMP-1 inh-2: selectivity counter-screen for VIM-2 inhibitors: IMP-1 metallo-beta-lactamase inhibitors; AID 1856; shares compounds with VIM-2 inh; inhibition, % at 5.6 µM; 1,300 tested, under 10 active; purified IMP-1, nitrocefin hydrolysis, epi-absorbance fluorescence;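 note: 0% = enzyme with vehicle and 100% = vehicle without enzyme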
VIM-2 FRET ctr: counter-screen for VIM-2 inhibitors: epi-absorbance artifacts via FRET; inhibition, % at 5.6 µM; actives 23% (n = 1,300); AID 1857; shares compounds with VIM-2 inh; purified VIM-2, CCF2 FRET substrate hydrolysis;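 active = inhibition above the mean of all tested compounds plus 3 SD, cut at about 19% in these data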;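 note: 0% = VIM-2 plus DMSO and 100% = no enzyme wells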
TEM-1 counter: blocks E. coli TEM-1 beta-lactamase in VIM-2 selectivity screen. shares compounds with VIM-2 inh. Purified TEM-1, nitrocefin hydrolysis, epi-absorbance fluorescence. inhibition, % at 5.6 µM. actives 3% (n = 1,300). AID 1866;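 active = inhibition above that campaign's mean inhibition plus 3 SD, cut at about 0.46% in these data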;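 note: 0% = TEM-1 with DMSO and 100% = TEM-1 with 100 µM potassium clavulanate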
Target sequence (P62593 whole entry, looked up): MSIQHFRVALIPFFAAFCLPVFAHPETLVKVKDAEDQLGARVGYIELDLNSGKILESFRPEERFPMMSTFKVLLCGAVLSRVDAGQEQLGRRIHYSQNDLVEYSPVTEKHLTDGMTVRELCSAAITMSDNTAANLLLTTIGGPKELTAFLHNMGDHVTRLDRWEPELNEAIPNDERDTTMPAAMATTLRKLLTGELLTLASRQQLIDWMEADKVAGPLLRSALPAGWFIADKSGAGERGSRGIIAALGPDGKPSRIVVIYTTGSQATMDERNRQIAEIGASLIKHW
VIM-2 inh conf: confirmation of P. aeruginosa VIM-2 metallo-beta-lactamase inhibitors; shares compounds with VIM-2 inh; purified VIM-2, nitrocefin hydrolysis, epi-absorbance; inhibition, % at 5.6 µM; actives 96% (n = 1,300);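 active = inhibition of the VIM-2 beta-lactamase enzyme above about 11% from the earlier first-round screen, limit read from the data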;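 note: 0% = VIM-2 with DMSO and 100% = buffer wells without enzyme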
* marks the source's active call; other numbers are inactive results; i = inactive; ? = inconclusive; nt = not tested or not shown. An excerpt weighted towards active compounds, which were near 2.2% of everything screened. Unless noted, the rule behind the calls is not given here.

SMILES	PABP polyA inh	PABP1 MLLE inh	eIF4H FP inh	IMP-1 inh-1	VIM-2 inh	IMP-1 inh-2	VIM-2 FRET ctr	TEM-1 counter	VIM-2 inh conf
NC(N)=Nc1nc(-c2ccccc2)c2ccccc2n1	i	2	-2	-3	14*	-3	-6	-4	27*
O=C(C1=C(O)C(=O)N(Cc2cccnc2)C1c1ccccn1)c1cccs1 (stereo not drawn)	i	4	-6	-4	16*	-3	41*	-5	32*
Cc1nc(NCCCn2ccnc2)c2oc3ccccc3c2n1	i	0	-4	1	76*	-2	-8	-6	83*
O=C(Cn1[nH]c(=O)c2ccccc2c1=O)NC1CCN(Cc2ccccc2)CC1	i	6	6	-3	20*	-3	-4	-4	36*
CSC[C@H](NC(=O)COc1cc2c(c3oc(=O)c(C)c(C)c13)CCC(C)(C)O2)C(=O)O	i	6	-11	-1	28*	-3	48*	-8	34*
CC1(OC(=O)C2CCCC2)C(=O)C=C2C=C(c3ccsc3)N(CCCCO)C=C2C1=O (stereo not drawn)	i	2	49	nt	nt	nt	nt	nt	nt
O=C(C1=C(O)C(=O)N(Cc2cccnc2)C1c1cccc(Oc2ccccc2)c1)c1ccco1 (stereo not drawn)	nt	-1	nt	nt	nt	nt	nt	nt	nt
CCOC(=O)N1CCC(Nc2ccc3nnc(-c4ccccc4)n3n2)CC1	i	0	-9	-4	15*	-3	0	-3	24*
COc1ccc(-c2cc(C(F)(F)F)nc(SCCC(=O)N3CCN4CCCC4C3)n2)cc1 (stereo not drawn)	i	-14	-3	3	13*	-3	6	-7	29*
S=c1[nH]nc(Cc2ccccc2)n1Cc1ccco1	i	-8	-1	-1	1	nt	nt	nt	nt
COc1ccc(N2C(=O)[C@H]3CCC=C[C@H]3[C@@H]2c2ccccc2Br)cc1	nt	-9	nt	nt	nt	nt	nt	nt	nt
O=C1Nc2cc(C(=O)NCCCN3CCOCC3)ccc2S/C1=C/c1cccc(Cl)c1	i	30	-6	-2	29*	-2	49*	-7	33*
Cc1cc(C)c2nc(C)cc(N/N=C/c3ccc(O)cc3)c2c1	i	-46	-6	-1	13*	-3	-3	-6	19*
Cc1cc(=O)n2c3ccccc3n(CC(O)CN3CCN(CCO)CC3)c2c1C#N (stereo not drawn)	i	-2	7	-3	22*	-5	0	-10	38*
COc1ccc(/C=C2\N=C(SC)NC2=O)cc1	i	-147	-3	-7	-3	nt	nt	nt	nt
COc1ccccc1NS(=O)(=O)c1cc2c3c(c1)CCN3C(=O)CC2	nt	5	nt	nt	nt	nt	nt	nt	nt
O=C(CCCNS(=O)(=O)c1ccc(Cl)c(Cl)c1)NCCc1ccccn1	i	13	-5	-3	-1	nt	nt	nt	nt
c1ccc2c(c1)oc1c(NCCCn3ccnc3)ncnc12	i	3	5	-1	56*	-4	-7	-7	60*
CN(CCCNC(=O)c1cccn2c(=O)c3ccccc3nc12)Cc1ccccc1	i	-8	-4	-2	22*	-3	-3	-7	45*
C=CCN(c1ccccc1OC)S(=O)(=O)c1cccc(C(=O)OCC(=O)c2c(N)n(C)c(=O)n(C)c2=O)c1	nt	0	nt	nt	nt	nt	nt	nt	nt
C=CCNC(=S)NNC(=O)c1ccco1	i	-13	-8	-4	-7	nt	nt	nt	nt
CCc1cc2c(CN3CCN(C)CC3)cc(=O)oc2cc1O	i	-2	-5	1	16*	-1	-16	1.1*	31*
NC(=S)NN=C1c2cc(OCCN3CCOCC3)ccc2-c2ccc(OCCN3CCOCC3)cc21	i	35	2	-3	59*	-3	-3	-11	71*
Cc1cc(Cl)n2c(nc3ccccc32)c1C#N	i	-17	7	-3	20*	-3	-8	-7	34*
COc1ccc2ccccc2c1C(O)c1nccn1C (stereo not drawn)	?	196	?	1	13*	0	-2	-1	11*
SMILES	PABP polyA inh	PABP1 MLLE inh	eIF4H FP inh	IMP-1 inh-1	VIM-2 inh	IMP-1 inh-2	VIM-2 FRET ctr	TEM-1 counter	VIM-2 inh conf
CC(Oc1ccc2c3c(c(=O)oc2c1)CCCC3)C(=O)NCc1ccncc1 (stereo not drawn)	i	-3	1	1	25*	-2	-1	-4	38*
CCOc1cc(C2C(C#N)=C(N)Oc3n[nH]c(CC)c32)ccc1OCCN1CCOCC1 (stereo not drawn)	i	-5	2	-2	13*	-2	2	-5	8.3*
CCCCCCCn1c(=N)n(CC(=O)c2ccco2)c2ccccc21	i	-9	-18	-3	18*	-3	-1	-6	3
CC(=O)c1ccc2c(c1)c(C#N)c1ccccc1[n+]2[O-]	?	174	?	2	24*	-2	3	2.7*	28*
COc1ccc(CCn2c(=N)c(C(=O)NC3CCCC3)cc3c(=O)n4ccccc4nc32)cc1	i	-9	-9	-2	3	nt	nt	nt	nt
Cc1ccc(C(=O)NC(=S)Nc2ccc(Oc3ccc(Cl)cc3)cc2)cc1	i	29	-10	-1	-5	nt	nt	nt	nt
Cn1c(=O)c2c(nc(N3CCCCC3)n2CCNC2=NCCC2)n(C)c1=O	i	-3	-6	0	20*	-3	2	-6	36*
CCCCCCOc1ccc(N2C(=O)CC(SCCN)C2=O)cc1 (stereo not drawn)	i	21	-10	-4	15*	-2	6	-6	5
CCOc1ccccc1C(=O)Nc1cccc(-c2ccc3nncn3n2)c1	i	-9	0	0	21*	-3	1	-8	31*
CN(C)c1nc(N(C)C)nc(N(C#N)CN2C(=O)c3ccccc3S2(=O)=O)n1	i	2	-3	1	5	nt	nt	nt	nt
Cc1cc(C)n2cc(CSc3nnc(SCc4cn5c(C)cc(C)nc5n4)s3)nc2n1	i	nt	-9	-2	0	nt	nt	nt	nt
O=C(COc1ncnc2scc(-c3ccc(F)cc3)c12)NCc1ccco1	i	-18	-6	-2	-2	nt	nt	nt	nt
O=C(Cn1ncc2c3ccccc3n(Cc3ccccc3)c2c1=O)NCc1ccco1	i	-4	-12	-1	0	nt	nt	nt	nt
